Data: paper PMC12804367 (ESMO Open, 2025)
Where “and” joins values, the source holds several entries; their conditions need not be identical. Identical values can stand only once. Entries after “also recorded” stand apart in the source; their conditions may differ. Like-named read-outs stand apart in the source and are kept apart here.

Assays:
[1] = test system: patients with advanced or metastatic solid tumors; experiment: Safety, tolerability and DLTs; type: in vivo, human; settings: for Treatment-related AE: decreased appetite / Treatment-related AE: fatigue / Treatment-related AE: hyperglycemia / Treatment-related AE: pruritus / Treatment-related AE: rash: all patients (17)
How it was run: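 3 + 3 escalation starting at 16 mg/day once daily or 24 mg/day intermittent (4 days on/3 days off) in 21-day cycles. AEs graded by CTCAE v5.0. DLTs were selected lab abnormalities or AEs at least possibly drug-related during cycle 1, assessed in patients with a DLT or ≥80% of planned doses taken.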

[2] = test system: advanced or metastatic solid tumors; experiment: Antitumor activity per RECIST v1.1; type: in vivo, human
How it was run: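 Open-label, single-arm, 3 + 3 dose-escalation lead-in. Adults with advanced or metastatic solid tumors that had progressed on standard therapy and had ≥1 lesion per RECIST v1.1. Test compound given once daily (16 or 20 mg) or 4 days on/3 days off (24 or 28 mg) in 21-day cycles until progression or toxicity. Response, DCR and PFS were assessed in all dosed patients, with 95% CI.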

[3] = test system: patients with advanced solid tumors; settings: all patients; cited from earlier work
[4] = Japanese phase I study; cited from earlier work
[5] = test system: advanced solid tumors; settings: cited from earlier work
[6] = test system: refractory gastrointestinal cancers / advanced solid tumors; settings: cited from earlier work
[7] = test system: kinases; settings: cited from earlier work
[8] = all patients (N = 17), any grade
[9] = all patients (N = 17), grade ≥3
[10] = dose escalation intermittent 24 mg (n = 4)
[11] = dose escalation intermittent 28 mg (n = 3)
[12] = dose escalation intermittent total (n = 7), any grade
[13] = dose escalation intermittent total (n = 7), grade ≥3
[14] = dose escalation o.d. 16 mg (n = 3)
[15] = dose escalation o.d. 20 mg (n = 6)
[16] = dose escalation o.d. total (n = 9), any grade
[17] = dose escalation o.d. total (n = 9), grade ≥3
[18] = two intermittent dosing groups (n = 7)
[19] = one patient, germline PTEN mutation, metaplastic breast cancer, 20 mg o.d.

C[C@]1(O)C[C@@](N)(c2ccc(-c3nc4n(c3-c3ccccc3)COc3ccncc3-4)cc2)C1 [TAS-117]
DLTs ([1]; 16 mg o.d.): no DLTs | Time to resolution of DLT ([1]; 20 mg o.d., grade 3 neutropenic infection, dose not modified): ≤ 6 days | DLT event ([1]; 20 mg o.d., one patient): grade 3 neutropenic infection | DLT event ([1]; 28 mg intermittent dosing, two patients): grade 3 oral mucositis; also recorded: grade 3 stomatitis | Time to resolution of DLT (stomatitis) ([1]; 28 mg intermittent, TAS-117 paused, per patient): ≤ 6 days and ≤ 7 days | Grade ≥3 TRAEs ([1]; 16-mg o.d. dose cohort): 33.3% | TRAEs ([1]; 16-mg o.d. dose cohort): 66.7% | TRAEs reported ([1]; 16-mg o.d. dose level): rash (grade 3) and hyperglycemia (grade 2) | Grade ≥3 TRAEs ([1]; 20-mg o.d. dose cohort): 66.7% | TRAEs ([1]; 20-mg o.d. dose cohort): 100% | Patients with treatment discontinued due to a TRAE ([1]; 20-mg o.d. dose group): 50.0% | Patients with grade ≥3 TRAEs ([1]; 20-mg o.d. dose level, out of six): four | Any-grade TRAEs ([1]; 24-mg intermittent dose group): 50.0% | Grade ≥3 TRAEs ([1]; 24-mg intermittent dose group): 25.0% | Any-grade TRAEs ([1]; 28-mg intermittent dose group): 100.0% | Grade ≥3 TRAEs ([1]; 28-mg intermittent dose group): 66.7% | Patients with any TRAE ([1]; DRC 16 mg o.d. (n = 1)): 0 n (%) | Treatment-related AE: decreased appetite ([1]; all grade): 17.6% | Treatment-related AE: fatigue ([1]; all grade): 35.3% | Treatment-related AE: hyperglycemia ([1]; all grade): 29.4% | Treatment-related AE: pruritus ([1]; all grade): 29.4% | Treatment-related AE: rash ([1]; all grade): 58.8% | Treatment-related AE: decreased appetite ([1]; grade ≥3): 0% | Treatment-related AE: fatigue ([1]; grade ≥3): 1% | Treatment-related AE: hyperglycemia ([1]; grade ≥3): 1% | Treatment-related AE: pruritus ([1]; grade ≥3): 0% | Treatment-related AE: rash ([1]; grade ≥3): 17.6% | Patients with any TRAE [1, 8]: 13 (76.5) n (%) | TRAE: Decreased appetite [1, 8]: 3 (17.6) n (%) | TRAE: Diarrhea [1, 8]: 3 (17.6) n (%) | TRAE: Fatigue [1, 8]: 6 (35.3) n (%) | TRAE: Hyperglycemia [1, 8]: 5 (29.4) n (%) | TRAE: Nausea [1, 8]: 2 (11.8) n (%) | TRAE: Pruritus [1, 8]: 5 (29.4) n (%) | TRAE: Rash [1, 8]: 10 (58.8) n (%) | TRAE: Rash maculopapular [1, 8]: 2 (11.8) n (%) | TRAE: Stomatitis [1, 8]: 3 (17.6) n (%) | Patients with any TRAE [1, 9]: 8 (47.1) n (%) | TRAE: Fatigue [1, 9]: 1 (5.9) n (%) | TRAE: Hyperglycemia [1, 9]: 1 (5.9) n (%) | TRAE: Rash [1, 9]: 3 (17.6) n (%) | TRAE: Rash maculopapular [1, 9]: 2 (11.8) n (%) | TRAE: Stomatitis [1, 9]: 2 (11.8) n (%) | Tolerability ([1]; at the RP2D, 16 mg o.d.): tolerable, with a manageable safety profile; also recorded: tolerable, with a manageable AE profile | Patients with any TRAE [1, 10]: 2 (50.0) n (%) | TRAE: Fatigue [1, 10]: 2 (50.0) n (%) | TRAE: Hyperglycemia [1, 10]: 1 (25.0) n (%) | TRAE: Pruritus [1, 10]: 2 (50.0) n (%) | TRAE: Rash [1, 10]: 2 (50.0) n (%) | Patients with any TRAE [1, 11]: 3 (100) n (%) | TRAE: Decreased appetite [1, 11]: 2 (66.7) n (%) | TRAE: Fatigue [1, 11]: 2 (66.7) n (%) | TRAE: Hyperglycemia [1, 11]: 2 (66.7) n (%) | TRAE: Pruritus [1, 11]: 2 (66.7) n (%) | TRAE: Rash [1, 11]: 2 (66.7) n (%) | TRAE: Rash maculopapular [1, 11]: 1 (33.3) n (%) | TRAE: Stomatitis [1, 11]: 3 (100) n (%) | Patients with any TRAE [1, 12]: 5 (71.4) n (%) | TRAE: Decreased appetite [1, 12]: 2 (28.6) n (%) | TRAE: Diarrhea [1, 12]: 1 (14.3) n (%) | TRAE: Fatigue [1, 12]: 4 (57.1) n (%) | TRAE: Hyperglycemia [1, 12]: 3 (42.9) n (%) | TRAE: Nausea [1, 12]: 1 (14.3) n (%) | TRAE: Pruritus [1, 12]: 4 (57.1) n (%) | TRAE: Rash [1, 12]: 4 (57.1) n (%) | TRAE: Rash maculopapular [1, 12]: 1 (14.3) n (%) | TRAE: Stomatitis [1, 12]: 3 (42.9) n (%) | Patients with any TRAE [1, 13]: 3 (42.9) n (%) | TRAE: Hyperglycemia [1, 13]: 1 (14.3) n (%) | TRAE: Rash [1, 13]: 1 (14.3) n (%) | TRAE: Rash maculopapular [1, 13]: 1 (14.3) n (%) | TRAE: Stomatitis [1, 13]: 2 (28.6) n (%) | Patients with any TRAE [1, 14]: 2 (66.7) n (%) | TRAE: Hyperglycemia [1, 14]: 1 (33.3) n (%) | TRAE: Rash [1, 14]: 2 (66.7) n (%) | Patients with any TRAE [1, 15]: 6 (100) n (%) | TRAE: Decreased appetite [1, 15]: 1 (16.7) n (%) | TRAE: Diarrhea [1, 15]: 2 (33.3) n (%) | TRAE: Fatigue [1, 15]: 2 (33.3) n (%) | TRAE: Hyperglycemia [1, 15]: 1 (16.7) n (%) | TRAE: Nausea [1, 15]: 1 (16.7) n (%) | TRAE: Pruritus [1, 15]: 1 (16.7) n (%) | TRAE: Rash [1, 15]: 4 (66.7) n (%) | TRAE: Rash maculopapular [1, 15]: 1 (16.7) n (%) | Patients with any TRAE [1, 16]: 8 (88.9) n (%) | TRAE: Decreased appetite [1, 16]: 1 (11.1) n (%) | TRAE: Diarrhea [1, 16]: 2 (22.2) n (%) | TRAE: Fatigue [1, 16]: 2 (22.2) n (%) | TRAE: Hyperglycemia [1, 16]: 2 (22.2) n (%) | TRAE: Nausea [1, 16]: 1 (11.1) n (%) | TRAE: Pruritus [1, 16]: 1 (11.1) n (%) | TRAE: Rash [1, 16]: 6 (66.7) n (%) | TRAE: Rash maculopapular [1, 16]: 1 (11.1) n (%) | Patients with any TRAE [1, 17]: 5 (55.6) n (%) | TRAE: Fatigue [1, 17]: 1 (11.1) n (%) | TRAE: Rash [1, 17]: 2 (22.2) n (%) | TRAE: Rash maculopapular [1, 17]: 1 (11.1) n (%) | Patients who experienced a DLT ([1]; dose-escalation part, assessable patients (n = 16), cycle 1): three | TEAEs leading to death ([1]; either dosing regimen): No TEAEs leading to death | Patients with dose interruption due to an AE ([1]; intermittent dosing groups): 57.1% | Patients with dose reductions due to an AE ([1]; intermittent dosing groups): 42.9% | Patients with treatment discontinued due to a TRAE ([1]; intermittent dosing groups, grade 3 skin exfoliation at 28 mg): 14.3% | Patients with treatment-related serious AEs ([1]; o.d. dosing groups, all at 20 mg o.d.): three | Patients with AEs leading to dose interruptions ([1]; o.d. dosing regimen): 66.7% | Patients with AEs leading to dose reductions ([1]; o.d. dosing regimen): 0% | TRAE: Diarrhea ([1]; o.d. dosing regimen (n = 9)): 22.2% | TRAE: Fatigue ([1]; o.d. dosing regimen (n = 9)): 22.2% | TRAE: Hyperglycemia ([1]; o.d. dosing regimen (n = 9)): 22.2% | TRAE: Rash ([1]; o.d. dosing regimen (n = 9)): 66.7% | Grade ≥3 TRAE: stomatitis [1, 18]: 28.6% | Grade ≥3 TRAEs [1, 18]: 42.9% | TRAE: Decreased appetite [1, 18]: 28.6% | TRAE: Fatigue [1, 18]: 57.1% | TRAE: Hyperglycemia [1, 18]: 42.9% | TRAE: Pruritus [1, 18]: 57.1% | TRAE: Rash [1, 18]: 57.1% | TRAE: Stomatitis [1, 18]: 42.9% | Median PFS ([2]; all cohorts, 95% CI 1.3-3.5 months): 2.7 months | DCR ([2]; all patients, 95% CI 18.4% to 67.1%): 41.2% | Patients with stable disease as best response ([2]; o.d. dosing, all at 20 mg): three | Best overall response [2, 19]: stable disease | Duration of stable disease / treatment, ongoing at data cut-off [2, 19]: 19.1 months | Duration of stable disease / treatment as of manuscript drafting ([2]; one patient, germline PTEN mutation, metaplastic breast cancer, ongoing): > 3 years | Objective response (RECIST v1.1, investigator assessment) ([2]; patients assessed, n = 15, dose escalation (all-comers)): None and no patients having a confirmed response | Tolerability of 24-mg o.d. dose level [3]: intolerable skin toxicities | Accumulation of Cmax and AUC0-24 [4]: threefold to fourfold | Objective responses ([5]; PIK3CA-mutant endometrial cancer, 1 out of 16 patients): 6.3% | Objective responses ([5]; ovarian clear cell carcinoma, 3 out of 20 patients): 15% | Antitumor activity and safety ([5]; patients with advanced solid tumors): preliminary antitumor activity and a manageable safety profile | Patients who achieved a partial response ([6]; PIK3CA-mutant ovarian cancer): 1 patient | Antitumor activity and toxicity ([6]; patients with refractory gastrointestinal cancers): limited antitumor activity and manageable toxicity | Off-target inhibition of kinases [7]: no observed off-target inhibition of kinases
